Data from ChEMBL document CHEMBL1649574, “Prevalence and characterization of heterogeneous vancomycin-intermediate Staphylococcus aureus isolates from 14 cities in China” (2009).
≈ marks a conversion by molar mass, not a printed value.

Tests used:
Type in all cases: functional
Staphylococcus aureus [1] = test: Antimicrobial activity against SCCmec type II vancomycin-intermediate Staphylococcus aureus isolate b2k4781 by agar dilution method
Method in brief: (§1)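 Agar-dilution MICs were measured on a subset of 200 blood MRSA isolates from China. Agents: oxacillin, rifampin, gentamicin, levofloxacin, erythromycin, vancomycin, teicoplanin, tigecycline, ceftobiprole and linezolid. Phenotype came from the PAP-AUC ratio of each isolate to S. aureus Mu3 (VSSA <0.9; hVISA 0.9 to 1.3; VISA ≥1.3), read on BHI agar with 0 to 8.0 mg/liter vancomycin after 48 h at 35°C.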

Staphylococcus aureus [2] = test: Antimicrobial activity against SCCmec type III vancomycin-intermediate Staphylococcus aureus isolate bd4768 by agar dilution method; method in brief: as §1
Staphylococcus aureus [3] = test: Antimicrobial activity against SCCmec type III vancomycin-intermediate Staphylococcus aureus isolate gz07030 by agar dilution method; method in brief: as §1
Staphylococcus aureus [4] = test: Antimicrobial activity against SCCmec type III vancomycin-intermediate Staphylococcus aureus isolate b3k2345 by agar dilution method; method in brief: as §1
Staphylococcus aureus [5] = test: Antimicrobial activity against SCCmec type III vancomycin-intermediate Staphylococcus aureus isolate gz06051 by agar dilution method; method in brief: as §1
Staphylococcus aureus [6] = test: Antimicrobial activity against SCCmec type III vancomycin-intermediate Staphylococcus aureus isolate 15b52 by agar dilution method; method in brief: as §1
Staphylococcus aureus [7] = test: Antimicrobial activity against SCCmec type III vancomycin-intermediate Staphylococcus aureus isolate b6k1642 by agar dilution method; method in brief: as §1
Staphylococcus aureus [8] = test: Antimicrobial activity against SCCmec type II vancomycin-intermediate Staphylococcus aureus isolate 4sy32 by agar dilution method; method in brief: as §1
Staphylococcus aureus [9] = test: Antimicrobial activity against SCCmec type III vancomycin-intermediate Staphylococcus aureus isolate gs07022 by agar dilution method; method in brief: as §1
Staphylococcus aureus [10] = test: Antimicrobial activity against SCCmec type III vancomycin-intermediate Staphylococcus aureus isolate b6k7974 by agar dilution method; method in brief: as §1
Staphylococcus aureus [11] = test: Antimicrobial activity against SCCmec type II vancomycin-intermediate Staphylococcus aureus isolate 6zjsau7 by agar dilution method; method in brief: as §1
Staphylococcus aureus [12] = test: Antimicrobial activity against SCCmec type IV vancomycin-intermediate Staphylococcus aureus isolate 06b41 by agar dilution method; method in brief: as §1
Staphylococcus aureus [13] = test: Antimicrobial activity against SCCmec type III vancomycin-intermediate Staphylococcus aureus isolate sh07043 by agar dilution method; method in brief: as §1
Staphylococcus aureus [14] = test: Antimicrobial activity against SCCmec type III vancomycin-intermediate Staphylococcus aureus isolate b3k5923 by agar dilution method; method in brief: as §1
Staphylococcus aureus [15] = test: Antimicrobial activity against SCCmec type III vancomycin-intermediate Staphylococcus aureus isolate b2k3421 by agar dilution method; method in brief: as §1
Staphylococcus aureus [16] = test: Antimicrobial activity against SCCmec type II vancomycin-intermediate Staphylococcus aureus isolate sh06024 by agar dilution method; method in brief: as §1
Staphylococcus aureus [17] = test: Antimicrobial activity against SCCmec type III vancomycin-intermediate Staphylococcus aureus isolate 13b16 by agar dilution method; method in brief: as §1
Staphylococcus aureus [18] = test: Antimicrobial activity against SCCmec type III vancomycin-intermediate Staphylococcus aureus isolate b4k6307 by agar dilution method; method in brief: as §1
Staphylococcus aureus [19] = test: Antimicrobial activity against SCCmec type III vancomycin-intermediate Staphylococcus aureus isolate b5k3578 by agar dilution method; method in brief: as §1
Staphylococcus aureus [20] = test: Antimicrobial activity against SCCmec type II vancomycin-intermediate Staphylococcus aureus isolate 07b63 by agar dilution method; method in brief: as §1
Staphylococcus aureus [21] = test: Antimicrobial activity against SCCmec type III vancomycin-intermediate Staphylococcus aureus isolate gz06040 by agar dilution method; method in brief: as §1
Staphylococcus aureus [22] = test: Antimicrobial activity against SCCmec type III vancomycin-intermediate Staphylococcus aureus isolate 11b091 by agar dilution method; method in brief: as §1
Staphylococcus aureus [23] = test: Antimicrobial activity against SCCmec type III vancomycin-intermediate Staphylococcus aureus isolate b5k3529 by agar dilution method; method in brief: as §1
Staphylococcus aureus [24] = test: Antimicrobial activity against SCCmec type III vancomycin-intermediate Staphylococcus aureus isolate xa07029 by agar dilution method; method in brief: as §1
Staphylococcus aureus [25] = test: Antimicrobial activity against SCCmec type II vancomycin-intermediate Staphylococcus aureus isolate 4sy39 by agar dilution method; method in brief: as §1
Staphylococcus aureus [26] = test: Antimicrobial activity against SCCmec type III vancomycin-intermediate Staphylococcus aureus isolate 5zjsau3 by agar dilution method; method in brief: as §1
Staphylococcus aureus [27] = test: Antimicrobial activity against SCCmec type III vancomycin-intermediate Staphylococcus aureus isolate zj07028 by agar dilution method; method in brief: as §1

Structure (SMILES) | MIC (Staphylococcus aureus [1]) [µg/mL] | MIC (Staphylococcus aureus [2]) [µg/mL] | MIC (Staphylococcus aureus [3]) [µg/mL] | MIC (Staphylococcus aureus [4]) [µg/mL] | MIC (Staphylococcus aureus [5]) [µg/mL] | MIC (Staphylococcus aureus [6]) [µg/mL] | MIC (Staphylococcus aureus [7]) [µg/mL] | MIC (Staphylococcus aureus [8]) [µg/mL] | MIC (Staphylococcus aureus [9]) [µg/mL] | MIC (Staphylococcus aureus [10]) [µg/mL] | MIC (Staphylococcus aureus [11]) [µg/mL] | MIC (Staphylococcus aureus [12]) [µg/mL] | MIC (Staphylococcus aureus [13]) [µg/mL] | MIC (Staphylococcus aureus [14]) [µg/mL] | MIC (Staphylococcus aureus [15]) [µg/mL] | MIC (Staphylococcus aureus [16]) [µg/mL] | MIC (Staphylococcus aureus [17]) [µg/mL] | MIC (Staphylococcus aureus [18]) [µg/mL] | MIC (Staphylococcus aureus [19]) [µg/mL] | MIC (Staphylococcus aureus [20]) [µg/mL] | other results
CO[C@H]1/C=C/O[C@@]2(C)Oc3c(C)c(O)c4c(O)c(c(/C=N/N5CCN(C)CC5)c(O)c4c3C2=O)NC(=O)/C(C)=C\C=C\[C@H](C)[C@H](O)[C@@H](C)[C@@H](O)[C@@H](C)[C@H](OC(C)=O)[C@@H]1C [RIFAMPIN] | 0.008 (≈ 0.00972 µM) | 256 (≈ 311 µM) | 0.004 (≈ 0.00486 µM) | 0.008 (≈ 0.00972 µM) | > 256 | 0.016 (≈ 0.0194 µM) | 16 (≈ 19.4 µM) | 0.008 (≈ 0.00972 µM) | 0.008 (≈ 0.00972 µM) | 256 (≈ 311 µM) | 0.008 (≈ 0.00972 µM) | 0.016 (≈ 0.0194 µM) | 0.016 (≈ 0.0194 µM) | 256 (≈ 311 µM) | 0.008 (≈ 0.00972 µM) | > 256 | 0.008 (≈ 0.00972 µM) | 256 (≈ 311 µM) | 0.5 (≈ 0.608 µM) | 0.008 (≈ 0.00972 µM) | MIC (Staphylococcus aureus [21]): 0.008 µg/mL (≈ 0.00972 µM); MIC (Staphylococcus aureus [22]): 0.008 µg/mL (≈ 0.00972 µM); MIC (Staphylococcus aureus [23]): 0.5 µg/mL (≈ 0.608 µM); MIC (Staphylococcus aureus [24]): > 256 µg/mL; MIC (Staphylococcus aureus [25]): 0.008 µg/mL (≈ 0.00972 µM); MIC (Staphylococcus aureus [26]): 0.008 µg/mL (≈ 0.00972 µM); MIC (Staphylococcus aureus [27]): ≤ 0.002 µg/mL
Cc1onc(-c2ccccc2)c1C(=O)N[C@@H]1C(=O)N2[C@@H]1SC(C)(C)[C@@H]2C(=O)O [OXACILLIN] | > 64 | > 64 | > 64 | > 64 | > 64 | > 64 | > 64 | 256 (≈ 638 µM) | 8 (≈ 19.9 µM) | > 64 | > 64 | 8 (≈ 19.9 µM) | > 64 | > 64 | > 64 | > 64 | > 64 | > 64 | > 64 | > 64 | MIC (Staphylococcus aureus [21]): 32 µg/mL (≈ 79.7 µM); MIC (Staphylococcus aureus [22]): > 64 µg/mL; MIC (Staphylococcus aureus [23]): > 64 µg/mL; MIC (Staphylococcus aureus [24]): > 64 µg/mL; MIC (Staphylococcus aureus [25]): 256 µg/mL (≈ 638 µM); MIC (Staphylococcus aureus [26]): > 64 µg/mL; MIC (Staphylococcus aureus [27]): > 64 µg/mL
